Activity calls are given as the source filed them. The rule behind the calls is not given here.
Assays:
[1] = tested on: A-431; assay: Antiproliferative activity against human A431 cells incubated for 72 hrs by MTT assay; type: functional, cell-based; settings: A-431, 72 h
[2] = biological target: Epidermal growth factor receptor (Homo sapiens, UniProt P00533, L858R); assay: Inhibition of EGFR L858R (unknown origin) by mobility shift assay
[3] = biological target: Histone deacetylase 1 (Homo sapiens, UniProt Q13547); assay: Inhibition of HDAC1 (unknown origin)
[4] = tested on: FHC; assay: Cytotoxicity against human FHC cells assessed as reduction of cell viability incubated for 72 hrs by MTT assay; type: ADME, cell-based
[5] = biological target: Epidermal growth factor receptor (Homo sapiens, UniProt P00533, L858R/T790M); assay: Inhibition of EGFR L858R/T790M (unknown origin) by mobility shift assay
[6] = tested on: SK-BR-3; assay: Antiproliferation activity against human SK-BR-3 cells incubated for 72 hrs by MTT assay; type: functional, cell-based; settings: SK-BR-3, 72 h
How it was run: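 MTT assay. About 0.5–1 × 10⁴ cells/well were pre-incubated 12 h at 37 °C in 5% CO₂, then exposed to a concentration series of compound for 72 h. Formazan was dissolved in DMSO and absorbance read at 490 nm. Three wells per condition, three independent experiments. IC50 is the mean ± SD from the dose-response curves.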

[7] = tested on: L02; assay: cytotoxicity against human HL-7702 cells assessed as reduction of cell viability incubated for 72 hrs by MTT assay; type: ADME, cell-based; settings: L02, 72 h
[8] = biological target: T1, Epidermal growth factor receptor (Homo sapiens, UniProt P00533); assay: Inhibition of EGFR (unknown origin) by mobility shift assay
[9] = tested on: NCI-H1975; assay: Antiproliferative activity against human NCI-H1975 cells incubated for 72 hrs by MTT assay; type: functional, cell-based; settings: NCI-H1975, 72 h
[10] = tested on: NCI-H838; assay: Antiproliferation activity against human NCI-H838 cells incubated for 72 hrs by MTT assay; type: functional, cell-based; settings: NCI-H838, 72 h
[11] = biological target: Receptor tyrosine-protein kinase erbB-2 (Homo sapiens, UniProt P04626); assay: Inhibition of HER2 (unknown origin) by mobility shift assay
How it was run: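 In vitro kinase activity was measured by mobility shift assay, run by a contract provider.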

[12] = tested on: A549; assay: Antiproliferative activity against human A549 cells incubated for 72 hrs by MTT assay; type: functional, cell-based; settings: A549, 72 h
[13] = biological target: T1, Epidermal growth factor receptor; assay: Inhibition of EGFR in human NCI-H1975 cells assessed as reduction in EGFR phosphorylation at Tyr-1173 residues at 1 uM after 48 hrs by Western blot analysis; type: cell-based
How it was run: (§1)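 Cells were treated with compound for 48 h and lysed on ice for 30 min in RIPA buffer with protease and phosphatase inhibitors. Lysates were cleared at 14000 g, 4 °C, and protein quantified by BCA. Samples were boiled in loading buffer, run on 10–12% SDS-PAGE and transferred to PVDF. Membranes were blocked 2 h, incubated in primary antibody overnight at 4 °C, then in secondary antibody 2 h at room temperature.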

[14] = biological target: T1, Epidermal growth factor receptor; assay: Inhibition of EGFR in human NCI-H1975 cells assessed as reduction in EGFR phosphorylation at Tyr-1068 residues at 1 uM after 48 hrs by Western blot analysis; type: cell-based; how it was run: as §1
[15] = biological target: Histone deacetylase (Homo sapiens) (UniProt Q13547+O15379+Q9UBN7+Q92769+Q9UQL6+Q8WUI4+Q9BY41+Q96DB2+P56524+Q9UKV0+Q969S8); assay: Inhibition of HDAC in human NCI-H1975 cells assessed as increase in histone H3 acetylation at 2.5 uM after 1 to 12 hrs by Western blot analysis; type: cell-based; settings: time lower 1.0 hrs, time upper […]

Epidermal growth factor receptor (Homo sapiens, UniProt P00533, L858R/T790M), sequence (P00533 25-1210 T790M/L858R limits assumed): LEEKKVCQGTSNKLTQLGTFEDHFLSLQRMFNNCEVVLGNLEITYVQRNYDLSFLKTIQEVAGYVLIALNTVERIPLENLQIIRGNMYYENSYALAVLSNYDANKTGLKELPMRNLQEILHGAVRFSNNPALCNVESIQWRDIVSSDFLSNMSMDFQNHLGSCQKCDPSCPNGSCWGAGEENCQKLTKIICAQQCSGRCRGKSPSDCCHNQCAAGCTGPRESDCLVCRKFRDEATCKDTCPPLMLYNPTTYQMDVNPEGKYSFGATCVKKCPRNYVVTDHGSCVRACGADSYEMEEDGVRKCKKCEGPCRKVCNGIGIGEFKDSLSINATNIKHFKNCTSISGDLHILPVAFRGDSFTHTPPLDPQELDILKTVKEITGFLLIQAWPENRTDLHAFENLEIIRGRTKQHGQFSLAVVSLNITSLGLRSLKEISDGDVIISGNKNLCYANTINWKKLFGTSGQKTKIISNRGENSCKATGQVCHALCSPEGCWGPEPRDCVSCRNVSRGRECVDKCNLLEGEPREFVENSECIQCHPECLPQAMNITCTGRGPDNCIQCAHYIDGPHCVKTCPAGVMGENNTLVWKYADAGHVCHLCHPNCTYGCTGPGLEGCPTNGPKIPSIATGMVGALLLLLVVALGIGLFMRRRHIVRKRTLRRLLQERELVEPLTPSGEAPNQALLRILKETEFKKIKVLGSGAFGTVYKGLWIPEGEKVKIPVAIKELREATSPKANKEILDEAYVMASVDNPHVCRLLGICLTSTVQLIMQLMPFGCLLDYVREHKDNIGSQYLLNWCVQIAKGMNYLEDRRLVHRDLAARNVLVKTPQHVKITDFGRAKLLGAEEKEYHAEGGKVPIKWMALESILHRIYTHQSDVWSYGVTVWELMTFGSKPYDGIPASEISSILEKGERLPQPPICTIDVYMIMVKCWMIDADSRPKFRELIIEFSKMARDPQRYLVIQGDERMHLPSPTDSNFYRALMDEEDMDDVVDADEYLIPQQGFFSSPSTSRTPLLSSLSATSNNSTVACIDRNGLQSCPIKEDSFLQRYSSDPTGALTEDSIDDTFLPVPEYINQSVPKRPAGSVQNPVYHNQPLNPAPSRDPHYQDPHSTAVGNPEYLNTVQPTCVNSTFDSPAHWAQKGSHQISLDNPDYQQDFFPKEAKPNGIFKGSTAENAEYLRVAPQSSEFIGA
Histone deacetylase 1, sequence (Q13547 whole entry): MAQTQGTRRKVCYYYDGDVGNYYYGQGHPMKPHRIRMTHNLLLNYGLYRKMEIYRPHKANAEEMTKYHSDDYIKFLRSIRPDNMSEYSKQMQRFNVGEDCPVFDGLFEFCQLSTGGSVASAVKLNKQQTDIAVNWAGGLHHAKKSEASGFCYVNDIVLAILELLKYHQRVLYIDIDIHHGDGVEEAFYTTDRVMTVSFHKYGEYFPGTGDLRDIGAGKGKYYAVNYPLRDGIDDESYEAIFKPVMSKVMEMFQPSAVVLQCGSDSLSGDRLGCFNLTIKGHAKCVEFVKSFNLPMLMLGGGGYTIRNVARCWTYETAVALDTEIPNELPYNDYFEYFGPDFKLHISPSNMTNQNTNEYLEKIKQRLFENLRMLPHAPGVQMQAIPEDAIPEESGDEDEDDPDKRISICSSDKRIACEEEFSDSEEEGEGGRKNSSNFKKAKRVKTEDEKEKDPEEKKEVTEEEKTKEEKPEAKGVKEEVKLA
Receptor tyrosine-protein kinase erbB-2, sequence (P04626 whole entry): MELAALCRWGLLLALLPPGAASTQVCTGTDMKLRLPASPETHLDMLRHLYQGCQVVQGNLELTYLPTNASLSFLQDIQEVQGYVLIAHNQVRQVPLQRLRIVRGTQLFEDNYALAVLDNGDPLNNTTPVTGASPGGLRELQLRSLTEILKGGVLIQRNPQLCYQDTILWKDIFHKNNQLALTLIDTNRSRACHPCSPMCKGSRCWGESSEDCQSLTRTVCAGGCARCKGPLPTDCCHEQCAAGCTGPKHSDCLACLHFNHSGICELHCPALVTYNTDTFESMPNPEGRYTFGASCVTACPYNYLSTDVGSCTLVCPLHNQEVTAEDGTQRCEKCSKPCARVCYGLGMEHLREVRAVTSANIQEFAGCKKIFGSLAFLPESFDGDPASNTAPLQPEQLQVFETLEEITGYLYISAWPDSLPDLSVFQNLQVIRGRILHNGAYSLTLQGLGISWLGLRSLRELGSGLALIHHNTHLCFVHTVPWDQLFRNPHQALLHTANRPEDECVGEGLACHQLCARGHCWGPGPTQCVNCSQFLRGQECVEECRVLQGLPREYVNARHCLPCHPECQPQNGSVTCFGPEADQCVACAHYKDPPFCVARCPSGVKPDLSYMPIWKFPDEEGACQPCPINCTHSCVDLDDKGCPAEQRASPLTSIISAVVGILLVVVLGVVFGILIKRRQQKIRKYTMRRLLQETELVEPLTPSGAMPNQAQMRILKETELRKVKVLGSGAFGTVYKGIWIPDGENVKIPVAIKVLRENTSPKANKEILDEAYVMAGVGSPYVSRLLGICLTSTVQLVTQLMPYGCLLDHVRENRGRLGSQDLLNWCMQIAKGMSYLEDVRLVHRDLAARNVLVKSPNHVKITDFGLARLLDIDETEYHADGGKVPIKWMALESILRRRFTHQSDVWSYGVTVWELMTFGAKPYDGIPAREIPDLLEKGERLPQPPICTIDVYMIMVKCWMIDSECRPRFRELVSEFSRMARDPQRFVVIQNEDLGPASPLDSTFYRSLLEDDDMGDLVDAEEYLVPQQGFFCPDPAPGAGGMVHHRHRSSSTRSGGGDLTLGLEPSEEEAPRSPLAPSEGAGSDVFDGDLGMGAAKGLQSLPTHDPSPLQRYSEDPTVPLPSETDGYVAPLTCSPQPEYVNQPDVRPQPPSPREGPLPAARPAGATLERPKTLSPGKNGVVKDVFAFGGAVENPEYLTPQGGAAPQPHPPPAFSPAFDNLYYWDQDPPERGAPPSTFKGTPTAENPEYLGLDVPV
T1 sequence (P00533 whole entry): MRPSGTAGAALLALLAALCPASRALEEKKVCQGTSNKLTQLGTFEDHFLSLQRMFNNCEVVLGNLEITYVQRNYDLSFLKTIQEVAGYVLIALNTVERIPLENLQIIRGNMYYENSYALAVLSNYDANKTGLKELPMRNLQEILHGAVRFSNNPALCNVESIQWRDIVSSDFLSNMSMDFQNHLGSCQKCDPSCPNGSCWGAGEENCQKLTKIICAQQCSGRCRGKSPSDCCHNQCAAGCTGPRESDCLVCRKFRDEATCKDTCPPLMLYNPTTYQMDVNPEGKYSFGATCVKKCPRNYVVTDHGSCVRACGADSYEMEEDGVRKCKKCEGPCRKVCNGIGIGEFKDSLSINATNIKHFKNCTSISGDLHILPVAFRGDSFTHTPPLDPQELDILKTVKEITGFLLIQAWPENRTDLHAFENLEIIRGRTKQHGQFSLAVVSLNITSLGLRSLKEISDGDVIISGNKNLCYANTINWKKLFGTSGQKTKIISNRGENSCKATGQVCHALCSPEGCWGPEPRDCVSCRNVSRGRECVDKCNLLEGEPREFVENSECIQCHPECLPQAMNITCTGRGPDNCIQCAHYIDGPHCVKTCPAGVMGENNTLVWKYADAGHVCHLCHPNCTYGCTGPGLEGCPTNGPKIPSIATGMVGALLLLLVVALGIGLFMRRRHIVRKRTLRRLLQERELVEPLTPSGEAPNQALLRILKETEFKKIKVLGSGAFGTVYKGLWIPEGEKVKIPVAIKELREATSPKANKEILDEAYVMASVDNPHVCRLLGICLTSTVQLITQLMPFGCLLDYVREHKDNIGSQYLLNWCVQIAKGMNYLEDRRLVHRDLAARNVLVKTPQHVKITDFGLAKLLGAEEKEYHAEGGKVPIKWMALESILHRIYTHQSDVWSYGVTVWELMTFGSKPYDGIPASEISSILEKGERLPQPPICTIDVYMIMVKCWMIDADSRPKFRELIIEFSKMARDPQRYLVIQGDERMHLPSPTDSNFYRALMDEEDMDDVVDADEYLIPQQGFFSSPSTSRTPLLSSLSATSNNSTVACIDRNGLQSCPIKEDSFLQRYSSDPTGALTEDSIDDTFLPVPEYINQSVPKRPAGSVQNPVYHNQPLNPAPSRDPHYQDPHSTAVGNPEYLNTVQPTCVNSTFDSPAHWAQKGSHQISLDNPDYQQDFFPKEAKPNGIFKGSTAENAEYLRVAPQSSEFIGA

SMILES	IC50 [1] [µM]	IC50 [2] [nM]	IC50 [3] [nM]	IC50 [4] [µM]	IC50 [5] [nM]	IC50 [6] [µM]	IC50 [7] [µM]	IC50 [8] [nM]	IC50 [9] [µM]	IC50 [10] [µM]	IC50 [11] [nM]	IC50 [12] [µM]	inhibition [13]	inhibition [14]	inhibition [15]
C=CC(=O)Nc1cc2c(Nc3cccc(Cl)c3F)ncnc2cc1OCc1cn(CCC(=O)NO)nn1	15	1.1	44	> 25	8.3	> 50	> 25	0.34	6.61	> 50	13	> 50	–	–	–
C=CC(=O)Nc1cc2c(Nc3ccc(OCc4cccc(F)c4)c(Cl)c3)ncnc2cc1OCc1cn(CCCC(=O)NO)nn1	19.9	2.9	> 1000	> 25	15	20.2	> 25	1.8	12	> 50	3.7	> 50	–	–	–
O=C(CCCCCCC(=O)Nc1ccccc1)NO [VORINOSTAT]	–	–	–	–	–	2.13	–	–	–	–	–	–	inactive	inactive	–
C=CC(=O)Nc1cc2c(Nc3ccc(F)c(Cl)c3)ncnc2cc1OCc1cn(CCC(=O)NO)nn1	22.1	1.1	93	> 25	2.3	> 50	> 25	0.33	4.45	> 50	5.4	> 50	–	–	–
C=CC(=O)Nc1cc2c(Nc3ccc(F)c(Cl)c3)ncnc2cc1OCc1cn(CCCCC(=O)NO)nn1	15	0.88	292	> 25	1.8	20	> 25	0.35	2.5	> 50	7.3	> 50	–	–	–
C=CC(=O)Nc1cc2c(Nc3cccc(Cl)c3F)ncnc2cc1OCc1cn(CCCC(=O)NO)nn1	16.9	–	34	> 25	–	> 50	> 25	–	2.8	> 50	8	> 50	–	–	–
C=CC(=O)Nc1cc2c(Nc3ccc(OCc4cccc(F)c4)c(Cl)c3)ncnc2cc1OCc1cn(CCCCC(=O)NO)nn1	18.8	2.6	> 1000	> 25	14	16	> 25	1.5	14.5	> 50	3.8	> 50	–	–	–
COc1cc2ncnc(Nc3ccc(F)c(Cl)c3)c2cc1OCCCN1CCOCC1	–	–	–	–	–	–	–	–	–	–	–	–	–	–	Active
C=CC(=O)Nc1cc2c(Nc3ccc(OCc4cccc(F)c4)c(Cl)c3)ncnc2cc1OCc1cn(CCC(=O)NO)nn1	16.3	2.2	> 1000	> 25	16	24.8	> 25	1.1	21	> 50	3.7	> 50	–	–	–
C=CC(=O)Nc1cc2c(Nc3cccc(Cl)c3F)ncnc2cc1OCc1cn(CCCCC(=O)NO)nn1	15.6	1.2	132	> 25	17	> 50	> 25	0.44	4.18	> 50	16	> 50	–	–	–
